Compound activity (PubChem BioAssay)
TRPC6 inhibitor: mouse TRPC6 channel inhibitors, primary screen, cell-based, HEK293, membrane potential dye; Short transient receptor potential channel 6 (Mus musculus), Q61143; ACh-evoked depolarization; active compounds read low; B-score at 10 µM; hit rate 1.1% among 310,000; AID 2553, 2010;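 active = B-score under library mean minus 3 SD, initial fluorescence not abnormally high, positive integrated signal ratio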;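 also: B-score derived from integrated fluorescence ratio over the kinetic read; more negative B-score means stronger inhibition of depolarization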
Target sequence (Q61143 whole entry, looked up): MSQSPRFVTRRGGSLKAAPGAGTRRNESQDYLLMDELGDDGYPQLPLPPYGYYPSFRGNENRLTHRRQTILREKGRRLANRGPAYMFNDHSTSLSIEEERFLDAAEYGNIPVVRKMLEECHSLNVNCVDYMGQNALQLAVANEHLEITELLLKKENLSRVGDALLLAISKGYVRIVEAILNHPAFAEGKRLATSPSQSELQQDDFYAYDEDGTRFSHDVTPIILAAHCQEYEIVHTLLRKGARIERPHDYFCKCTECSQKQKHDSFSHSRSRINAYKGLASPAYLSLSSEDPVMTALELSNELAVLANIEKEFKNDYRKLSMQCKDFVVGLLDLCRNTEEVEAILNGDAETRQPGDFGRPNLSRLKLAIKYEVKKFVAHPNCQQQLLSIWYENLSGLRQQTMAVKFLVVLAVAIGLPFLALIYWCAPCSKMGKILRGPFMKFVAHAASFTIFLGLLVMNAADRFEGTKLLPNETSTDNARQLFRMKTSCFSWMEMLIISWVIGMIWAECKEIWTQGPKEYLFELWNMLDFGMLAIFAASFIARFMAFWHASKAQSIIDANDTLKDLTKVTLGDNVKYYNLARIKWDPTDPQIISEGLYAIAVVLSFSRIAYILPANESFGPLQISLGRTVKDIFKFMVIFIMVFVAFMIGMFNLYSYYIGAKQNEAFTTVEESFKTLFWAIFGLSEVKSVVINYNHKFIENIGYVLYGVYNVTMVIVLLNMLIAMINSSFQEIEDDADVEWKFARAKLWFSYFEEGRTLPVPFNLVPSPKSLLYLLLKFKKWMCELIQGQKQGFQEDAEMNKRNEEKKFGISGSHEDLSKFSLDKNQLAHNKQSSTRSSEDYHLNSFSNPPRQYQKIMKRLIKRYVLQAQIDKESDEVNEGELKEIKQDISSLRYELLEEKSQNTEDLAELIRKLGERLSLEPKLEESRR
TRPC6 act: mouse TRPC6 channel activators, primary screen, cell-based, HEK293, membrane potential dye; B-score at 10 µM; HEK293-TRPC6 membrane potential dye fluorescence; active compounds read high; hit rate 0.13% among 310,000; AID 2550, 2010; Short transient receptor potential channel 6 (Mus musculus), Q61143;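 active = B-score of the integrated fluorescence ratio above library mean plus 3 SD, and starting fluorescence ratio within library mean plus 5 SD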;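 also: higher score means more depolarization so channel activation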
TRPC4 PAM: positive allosteric modulators of TRPC4, primary screen, cell-based, mouse TRPC4beta, HEK293 mu-opioid, Fluo-4 calcium; hit rate 0.42% among 310,000; DAMGO EC20, Fluo-4 Ca2+ flux; active compounds read high; B-score at 10 µM; AID 2227, 2009;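 active = B-score of calcium response area above 5 SD of library B-scores, with initial fluorescence ratio within 5 SD of library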;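 also: B-score of integrated fluorescence ratio over time as area under calcium response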
TRPC4 inh: inhibitors of mouse TRPC4 channel, primary screen, Fluo4 calcium, HEK293 TRPC4beta/mu-opioid cells. DAMGO-evoked Fluo4 calcium flux; active compounds read low. Short transient receptor potential channel 4 (Mus musculus), Q9QUQ5. hit rate 0.39% among 300,000. B-score at 10 µM;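 active = B-score over 3 SD under the library average, no early fluorescence shift, positive overall ratio signal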
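Test system – stable TRPC4beta/mu-opioid receptor HEK293 cells · Probe or stimulus – DAMGO, a submaximal dose followed by a maximal one · Dosing – one concentration per compound · Signal – Fluo4 calcium fluorescence by kinetic imaging, 5 s 1 Hz baseline · Evaluation – per-well B score of integrated baseline-normalized Fluo4 ratio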
TRPC4 agonist: activators of mouse TRPC4 channel, primary screen, Fluo4 calcium, HEK293 TRPC4beta/mu-opioid cells. Short transient receptor potential channel 4 (Mus musculus), Q9QUQ5. Fluo4 calcium fluorescence; active compounds read high. B-score at 10 µM. hit rate 0.49% among 310,000;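 active = B-score above 5 SD of library B-scores, and initial fluorescence ratio not above library mean plus 5 SD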;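 also: positive B-score marks a calcium rise read as TRPC4 activation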
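System: HEK293 cells stably co-expressing mouse TRPC4beta and mu-opioid receptor; Schedule: Fluo4 dye loading 45 min at room temperature, 110 s recording; Detection: Fluo4 fluorescence, kinetic; Evaluation: B-scored integrated calcium fluorescence ratio; Controls: buffer (low) and maximal DAMGO (high).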
TRPC4 spec 2: second check of whether TRPC6 inhibitors also affect mouse TRPC4 | shares compounds with TRPC6 inhibitor | HEK293 TRPC4/MOR, membrane potential dye fluorescence; channel activated by saturating DAMGO dose | inhibition, % at 10 µM | hit rate 42% among 920 | AID 2776;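 active = compounds whose fluorescence signal differed from control wells by over 3 SD, either direction, in both duplicate plates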
TRPC4 spec: mouse TRPC4 modulation by TRPC6 hits, confirmation, selectivity assay for TRPC6 inhibitor project, cell-based, HEK293 TRPC4/mu-opioid, membrane potential dye; shares compounds with TRPC6 inhibitor; membrane potential fluorescence; activity change, negative = inhibition, % at 10 µM; hit rate 61% among 920; AID 2777, 2010;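 active = rise or fall in signal beyond 3 SD of buffer-only wells in both replicate plates, either sign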;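 also: integrated kinetic ratio of fluorescence range over baseline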
HEK293 MPD ctr 2-1: nonspecific membrane potential effects, parental HEK293, confirmation, counter-screen for TRPC6 inhibitor project, cell-based, second counter screen; signal change vs control, % at 10 µM; hit rate 31% among 920; shares compounds with TRPC6 inhibitor; AID 2779, 2010; parental HEK293 membrane potential dye fluorescence; maximal acetylcholine challenge after compound addition;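 active = membrane potential signal moving either way by over 3 SD of the maximum-effect control, in both duplicate plates, meaning non-specific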
HEK293 MPD ctr-1: membrane potential modulation in parental HEK293, confirmation, counter-screen for TRPC6 inhibitor project, cell-based. shares compounds with TRPC6 inhibitor. hit rate 60% among 920. parental HEK293 membrane potential dye fluorescence. membrane potential signal change, % at 10 µM;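 active = membrane potential signal shifting up or down by more than 3 SD of buffer-only wells, on both duplicate plates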
HEK293 MPD ctr-2: parental HEK293 membrane potential modulation, confirmation, counter-screen for TRPC6 modulator project, cell-based | shares compounds with TRPC6 inhibitor | membrane potential dye fluorescence | membrane potential signal change, % at 10 µM | hit rate 51% among 2,400;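 active = membrane potential signal moves up or down beyond 5 SD from buffer-only wells, on both duplicate plates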
HEK293 MPD ctr 2-2: second counter-screen for TRPC6 modulators: effect in parental HEK293 cells | hit rate 14% among 2,400 | inhibition, % at 10 µM | shares compounds with TRPC6 inhibitor | membrane potential dye fluorescence; after compound, maximal acetylcholine stimulation;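 active = membrane potential signal drops by more than 5 SD from the mean control signal, in both duplicate plates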;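 also: plate controls were acetylcholine ECmax control wells for no effect and buffer only wells for full effect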
TRPC4 ctr mod: TRPC4 modulation by TRPC6 hit compounds, confirmation, selectivity assay for TRPC6 modulator project, cell-based, HEK293 TRPC4/mu-opioid, membrane potential dye, mouse. hit rate 69% among 2,400. percent change from control (negative = decrease, positive = increase), % at 10 µM. membrane potential fluorescence. shares compounds with TRPC6 inhibitor;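 active = membrane potential signal moved up or down beyond 5 SD of buffer control wells, in both duplicate plates, actives on both sides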;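 also: plate controls were assay buffer wells for no effect and DAMGO maximal-effect wells for full effect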
TRPC4/MOR inh 2: second selectivity test of TRPC6 modulators against mouse TRPC4. HEK293 TRPC4/mu-opioid, membrane potential dye fluorescence; stimulated with maximal-effect DAMGO. shares compounds with TRPC6 inhibitor. inhibition, % at 10 µM. hit rate 55% among 2,400;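 active = drop in membrane potential signal beyond 5 SD of the control wells in both duplicate plates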;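 also: TRPC4 counter screen for TRPC6 hits run under conditions tuned for TRPC6 not TRPC4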
TRPC6 block conf: mouse TRPC6 channel inhibitors, confirmation, HEK293 cells, membrane potential dye, duplicate. shares compounds with TRPC6 inhibitor. hit rate 43% among 3,300. ACh-evoked depolarization. inhibition, % at 10 µM;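 active = fluorescence ratio falls more than 5 SD below the full-stimulation control mean, in both duplicate runs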;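 also: integrated fluorescence ratio of peak minus minimum over baseline after agonist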
TRPC6 act conf: mouse TRPC6 channel activators, confirmation, HEK293 cells, membrane potential dye, duplicate; activation, % at 10 µM; hit rate 11% among 2,800; AID 488961, 2010; HEK293-TRPC6 membrane potential dye fluorescence, FDSS; shares compounds with TRPC6 inhibitor;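 active = ratio signal rise beyond 5 SD above unstimulated control wells' mean, seen in both duplicate runs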;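 also: plate controls were buffer EC0 wells for no effect and acetylcholine ECmax response for full effect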
Active calls of the source: *; i = inactive; x = no result given; + = active, no number. Only some compounds are listed: those with a hit (about 2.3% of all), similar ones and a draw of the others.

SMILES	TRPC6 inhibitor	TRPC6 act	TRPC4 PAM	TRPC4 inh	TRPC4 agonist	HEK293 MPD ctr-2	HEK293 MPD ctr 2-2	TRPC4 ctr mod	TRPC4/MOR inh 2	TRPC6 block conf	TRPC6 act conf	others
COc1cc(OC)c(OC)cc1CNC(C)C(O)c1ccccc1 (stereo not given)	i	i	i	i	i	x	x	x	x	x	x
O=[N+]([O-])c1ccc(N2CCCC2)cc1N/N=C1\CN2CCC1CC2	-5.2*	i	i	i	i	-248%*	74%*	-41%*	86%*	88%*	i
Cc1cccc(-c2nc3ccc(C(=O)N4CCC5(CC4)OCCO5)cc3nc2-c2cccc(C)c2)c1	-7.3*	13*	i	i	i	i	i	14%*	i	79%*	116%*
CC(NCc1cccc(Cl)c1Cl)C(O)c1ccccc1 (stereo not given)	i	i	i	i	i	x	x	x	x	x	x
Cn1c(=O)n(C)c2cc([N+](=O)[O-])c(N3CCNCC3)cc21	-6.3*	i	i	i	i	-276%*	70%*	-46%*	54%*	52%*	i
CCOC(C(=O)OCCCN(CC)CC)(c1ccccc1)c1ccccc1	i	i	i	i	i	x	x	x	x	x	x
Cc1ccc(Oc2cc(NN3CCCCC3)c([N+](=O)[O-])cc2[N+](=O)[O-])c([N+](=O)[O-])c1	i	i	i	i	i	x	x	x	x	x	x
Cc1ccc(Cc2c(C)nc3nc(SCC(=O)N4CCC5(CC4)OCCO5)nn3c2C)cc1	-11*	13*	i	i	i	184%*	i	32%*	38%*	46%*	152%*
CCn1ccnc1CN1CCCC(C(=O)c2cccc(C(F)(F)F)c2)C1 (stereo not given)	-5.1*	i	i	i	i	i	i	8.0%*	65%*	62%*	x
COc1ccc(-c2nc3ccc(C(=O)N4CCC5(CC4)OCCO5)cc3nc2-c2ccc(OC)cc2)cc1	i	i	i	i	i	x	x	x	x	x	x
Cc1nonc1OCCNCCNc1ccc([N+](=O)[O-])c2cccnc12	-5.1*	i	i	i	i	-180%*	i	-38%*	75%*	48%*	i
Cc1[nH]c2ccccc2c1C(=O)C(=O)N1CC2CC(C1)c1cccc(=O)n1C2 (stereo not given)	i	i	i	i	i	x	x	x	x	x	x
CCCCCSc1cc(OC)c(CCN)cc1OC	-6.5*	i	i	i	i	i	i	i	59%*	40%*	i
Cc1nc2c(C(=O)N3CCC4(CC3)OCCO4)cnn2c(C)c1Cc1cccc(Cl)c1	-5.2*	i	i	i	i	i	i	i	i	45%*	x
N#Cc1cc(F)c(N2CCNCC2)cc1Cl	i	i	i	i	i	x	x	x	x	x	x
CCN(CC)c1ccc(N=Cc2c(O)n(Cc3ccco3)c(=O)[nH]c2=O)cc1	i	i	i	i	i	x	x	x	x	x	x
CC1=C2C(=O)C3C(CC=C4CC(O)CCC43C)C2CCC12OC1CC(C)CNC1C2C (stereo not given)	i	i	i	i	i	x	x	x	x	x	x
CN1CCN(c2cc(N3CCCCCC3)c(F)cc2[N+](=O)[O-])CC1	-6*	i	i	i	i	-88%*	i	-24%*	54%*	41%*	i
COc1cc(C[C@@H](C)N)c(OC)cc1I	-5.2*	i	i	i	i	i	i	i	42%*	42%*	i
CCNCCNc1ccc([N+](=O)[O-])c2cccnc12	-5.9*	i	18*	i	i	-288%*	i	-40%*	54%*	72%*	i
COc1ccccc1CCNC1CCC(C(C)(C)C)CC1 (stereo not given)	-14*	18*	i	i	i	673%*	105%*	156%*	82%*	98%*	178%*
COc1ccc(CCNCc2c(OC)ccc3ccccc23)cc1	-7*	i	i	i	i	x	x	x	x	65%*	x	TRPC4 spec 2=69%*;TRPC4 spec=47%*;HEK293 MPD ctr 2-1=i;HEK293 MPD ctr-1=24%*
CN1CCN(c2ccc(S(C)(=O)=O)cc2[N+](=O)[O-])CC1	i	i	i	i	i	x	x	x	x	x	x
